High-throughput results as filed in PubChem BioAssay.
Shown are actives, neighbours in structure and some others; about 4.1% of the full set was active somewhere.
KCNQ1 inh – blocks the human KCNQ1 potassium channel; 310,000 compounds, 1.3% hits; P51787; CHO-K1 KCNQ1, FluxOR thallium flux fluorescence; hits give high values; AID 2642; B-score at 10 µM;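 active means compounds whose thallium flux B-score, printed positive for inhibition, exceeds three library SD while starting fluorescence stays within three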;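 further: channel opened by potassium depolarization with thallium stimulus after 20 min compound exposure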
Target sequence (P51787 whole entry, looked up): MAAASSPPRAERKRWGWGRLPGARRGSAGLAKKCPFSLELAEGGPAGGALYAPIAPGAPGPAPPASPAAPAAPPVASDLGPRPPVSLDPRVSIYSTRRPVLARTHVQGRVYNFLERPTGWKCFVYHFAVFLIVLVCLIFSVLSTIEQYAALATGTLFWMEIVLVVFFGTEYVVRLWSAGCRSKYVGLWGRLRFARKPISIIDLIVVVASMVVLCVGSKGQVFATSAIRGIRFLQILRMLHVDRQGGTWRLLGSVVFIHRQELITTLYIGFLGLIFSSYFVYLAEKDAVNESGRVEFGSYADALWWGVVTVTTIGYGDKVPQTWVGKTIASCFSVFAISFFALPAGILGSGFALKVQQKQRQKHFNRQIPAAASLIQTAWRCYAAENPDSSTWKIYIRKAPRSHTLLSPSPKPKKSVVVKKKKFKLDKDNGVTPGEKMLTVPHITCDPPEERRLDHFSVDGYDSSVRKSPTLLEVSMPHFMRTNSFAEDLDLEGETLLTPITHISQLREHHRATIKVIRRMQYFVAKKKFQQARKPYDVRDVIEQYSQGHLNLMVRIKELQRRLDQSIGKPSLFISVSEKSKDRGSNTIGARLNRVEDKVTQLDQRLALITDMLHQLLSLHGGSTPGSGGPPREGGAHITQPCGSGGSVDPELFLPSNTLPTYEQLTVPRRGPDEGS
hERG rescue – compounds protecting human hERG from proarrhythmic drug block; AID 1511; Q12809; CHO-hERG, FluxOR thallium flux, dofetilide IC70 present; 310,000 compounds, 0.51% hits; activation (rescue from dofetilide block), less the hit threshold, % at 10 µM;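 active means activation above the mean of controls blocked by dofetilide plus 5 SD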;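 further: thallium influx through hERG after potassium depolarization seen as dye fluorescence rise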
KCC2 mod – modulates chloride dependent transport by human KCC2; Q9H2X9; KCC2 cells, thallium flux FluoZin-2 fluorescence; B-score of Tl+ flux slope (higher = more flux/activation; lower = inhibition) at 10 µM; 190,000 compounds, 2.2% hits;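 active means thallium flux slope and its plate-corrected score both differing from the plate sample mean at a set confidence after two filtering rounds, in either direction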;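 further: slope of fluorescence scaled to starting intensity during 10 to 20 s after thallium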
KCNQ1 pot – potentiates or activates the human KCNQ1 potassium channel; P51787; CHO-K1 KCNQ1, thallium flux FluxOR fluorescence; hits give high values; B-score at 10 µM; 310,000 compounds, 0.35% hits; AID 2648;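 active means fluorescence ratio B-score, a plate-corrected score, at least three library SD, with initial intensity B-score within 5 SD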
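System: Stable KCNQ1 CHO-K1 line | Incubation: 90 min dye loading and 20 min compound exposure, both at room temperature | Measure: Ratio B score | Medium: Assay buffer for compound exposure, DMSO matched across wells | Compound dosing: Single-concentration screen | Probe or stimulus: K+/Tl+ depolarizing stimulus | Measured by: Kinetic FluxOR fluorescence, 10 s baseline plus 110 s post-stimulus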
KCNK3 inh – human KCNK3 channel inhibition, primary screen. CHO-KCNK3 thallium flux, FluxOR fluorescence; hits give low values. 340,000 compounds, 0.84% hits. B-score at 10 µM;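 active means B-score under library mean minus 4 SD, starting fluorescence ratio at most library mean plus 5 SD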;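 further: more negative B-score means stronger inhibition of thallium flux through KCNK3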
KCNK9 inh – human KCNK9 channel inhibition; Q9NPC2; HEK293 KCNK9, FluxOR thallium flux fluorescence; hits give low values; B-score at 10 µM; 310,000 compounds, 1.2% hits;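 active means ratio B-score over 3 SD below the library mean, with starting fluorescence within 5 SD of its mean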;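 further: negative B-score means less thallium flux so channel inhibition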
* marks the source's active call; other numbers are inactive results; i = inactive; nt = no result given.

SMILES | KCNQ1 inh | hERG rescue | KCC2 mod | KCNQ1 pot | KCNK3 inh | KCNK9 inh
CCCOc1ccc(Oc2ccc(S(=O)(=O)N3CCN(C)CC3)cn2)cc1 | i | -11 | nt | i | i | i
CCNC(=S)NNC(=O)c1ccccn1 | i | -9 | 0.068 | i | i | i
Cc1cccc(N/C(N)=N/c2nc(C)cc(=O)[nH]2)c1 | i | 5.7* | -0.18 | i | i | i
S=C(Nc1cccc(Br)c1)c1ccccc1 | i | -16 | 3.7* | i | i | i
O=C(c1cc(NC(=O)C23CC4CC(CC(C4)C2)C3)cc(NC(=O)C23CC4CC(CC(C4)C2)C3)c1)N1CCCCC1 | 10* | -7 | -0.41 | i | nt | i
CCC1([N+](=O)[O-])COC(c2ccc(Cl)cc2)OC1 (centres undefined) | nt | nt | nt | nt | i | nt
Cc1cccc(CSCCNC(=O)COc2ccc(Cl)cc2)c1 | i | -6 | 0.36 | i | i | i
CCCN(CC(=O)Nc1ccccc1C)C(=O)c1ccc(S(=O)(=O)N2CCC(C)CC2)cc1 | nt | nt | nt | nt | i | nt
COc1ccc(/C=N/NC(=O)c2ccc(C)cc2)cc1CN1CCN(c2ccc(F)cc2)CC1 | i | -19 | nt | i | i | i
S=c1[nH]nc(-c2cc3ccccc3o2)n1Cc1ccccc1 | i | -5 | 28* | i | i | i
CCCN(CCC)c1nc2ccccc2nc1C(C#N)C(=O)OC(C)COC (centres undefined) | 8* | -9 | -0.91 | i | nt | i
O=C(COc1ccc2ccccc2c1)NNC(=O)C(=O)Nc1ccccc1 | i | 45* | nt | 35* | i | i
Cc1[nH]n2c(=O)cc(-c3ccc([N+](=O)[O-])cc3)nc2c1-c1ccccc1 | 7* | -8 | -3.5 | i | i | i
CCOC(=O)c1c(NC(=O)CSc2nc3cccnc3n2C)sc(C(C)=O)c1C | i | -5 | -0.46 | i | -10* | i
O=C(c1cc(-c2ccccc2Cl)nc2ccccc12)N1CCN(c2ccccc2O)CC1 | 6* | -26 | nt | i | i | i
CCOc1cccc(C(=O)NC(=S)Nc2cccnc2)c1 | i | 0 | 1.1 | i | i | i
Cc1ccc(OCCOC(=O)CN2C(=O)NC3(CCCC3)C2=O)cc1 | i | -7 | nt | i | i | i
CC1=NNC(=O)C1CC(=O)N/N=C/C=C/c1ccccc1 (centres undefined) | i | 21* | -0.47 | i | i | i
CC(=O)Nc1ccc(C(=O)OCC(=O)Nc2ccccc2Sc2ccccc2)cc1 | i | -6 | -0.98 | i | i | -7.2*
C[C@H](CO)N1C[C@H](C)[C@@H](CN(C)C(=O)Nc2ccc(C(F)(F)F)cc2)Oc2ccc(NS(=O)(=O)c3ccccc3)cc2C1=O | nt | nt | nt | nt | i | nt
Cc1ccc(C)c(C2=NNC(=O)CC2)c1 | i | -12 | nt | i | i | i
CC1CCCC(NC(=O)Cn2c(Cl)nc3c2c(=O)n(C)c(=O)n3C)C1C (centres undefined) | nt | nt | nt | nt | i | nt
N#Cc1ccc(NC(=O)CN2C(=O)NC3(CCCC3)C2=O)cc1 | i | -4 | nt | i | i | i
Cc1sc2ncnc(OCC(=O)Nc3ccc4c(c3)OCCO4)c2c1C | i | -4 | -0.0075 | i | i | i
CC(=O)c1cccc(OCC(=O)Nc2ccccc2N2CCOCC2)c1 | nt | nt | nt | nt | i | nt
SMILES | KCNQ1 inh | hERG rescue | KCC2 mod | KCNQ1 pot | KCNK3 inh | KCNK9 inh
O=C(NC(Cc1ccccc1)C(=O)O)/C(=C/c1cccc([N+](=O)[O-])c1)NC(=O)c1cccc(Br)c1 (centres undefined) | i | -8 | nt | i | i | i
CCOC(=O)Cc1csc(NS(=O)(=O)c2ccc(C(F)(F)F)cc2)n1 | i | -1 | -0.7 | i | i | i
Fc1ccccc1N1CCN(CCCc2ccccc2)CC1 | i | -10 | nt | i | i | i
COc1ccccc1C(=O)n1nc(-c2ccccc2)nc1NCc1ccco1 | i | -14 | -1.5 | i | i | -7.7*
O=C(NCc1cccc(Br)c1)C1CC2Cn3c(nc4ccccc43)C2N1c1ccccc1 (centres undefined) | i | -9 | nt | i | i | i
O=C(Nc1cccc(NC(=O)c2cccs2)c1)c1ccc(F)cc1 | i | -4 | nt | i | i | -7.4*
CCOC(=O)c1ccc(Oc2cc(C)nc(SC)n2)cc1 | i | 5.5* | -1.1 | i | i | i
O=S(=O)(Nc1nc2ccccc2nc1Cl)c1ccccc1C(F)(F)F | i | -7 | nt | i | i | i
CC(C)(C)c1ccc(NC(=O)NC2CCCc3ccccc32)cc1 (centres undefined) | 6* | -5 | 0.76 | i | i | i
COc1ccccc1C1CN(c2ccc(F)cc2F)N=C1c1cccs1 (centres undefined) | i | -4 | -1.3 | i | i | -7.4*
CC(C)(C)C(=O)Nc1ccc(S(=O)(=O)N2CCC(c3nc4ccccc4[nH]3)CC2)cc1 | i | -11 | nt | i | i | i
CC(C)=CCC/C(C)=C/CC/C(C)=C/COc1ccc2ccc(=O)oc2c1 | nt | nt | nt | nt | i | nt
COc1cc(C(=O)NC2CCCC(C)C2C)ccc1OCC(=O)N1CCOCC1 (centres undefined) | nt | nt | nt | nt | i | nt
Cn1c(=S)c2[nH]c(SCCN3CCCC3)nc2n(C)c1=O | i | -3 | nt | i | i | -6.9*
Cc1ccc(/C=C2/NC(=O)N(Cc3ccccc3)C2=O)s1 | i | -5 | -1.2 | i | i | i
O=C1CC(c2ccco2)CC(O)=C1C=Nc1cc(Cl)ccc1O (centres undefined) | 6* | -17 | nt | i | i | i
O=C1CC(=O)N(CCNc2ncc(C(F)(F)F)cc2Cl)C(=O)N1 | i | -6 | nt | i | i | i
Cc1ccc(S(=O)(=O)N2CCN(C(=O)c3cc(-c4cccs4)nn3-c3ccccc3)CC2)cc1 | i | -11 | nt | i | i | i
CCOC(=O)c1sc2nc(CSc3ccccc3)nc(N3CCC(C(N)=O)CC3)c2c1C | i | 10* | 0.41 | i | i | i
O=C1/C(=C\c2ccc(O)c(O)c2)C(c2ccccc2)=NN1c1ccccc1 | 6* | -29 | -0.62 | i | i | i
Cc1ccc2[nH]c(=O)c(C(c3nnnn3C3CCCC3)N(Cc3cccnc3)Cc3ccco3)cc2c1 (centres undefined) | i | -10 | -0.41 | i | i | i
O=C(N=C1c2ccccc2CN1c1ccc(F)c(Cl)c1)c1cccnc1Cl | i | -7 | 0.19 | i | nt | -11*
O=C(Nc1ccc(N2CCCC2)c(Cl)c1)c1ccc2c(c1)OCCO2 | i | -6 | 0.2 | i | i | i
C/C(=N\Nc1nc(C(C)(C)C)cs1)c1ccc(O)cc1 | i | -7 | nt | i | i | i
CC1CCCN(c2ccc([N+](=O)[O-])cc2C(=O)c2ccccc2)C1 (centres undefined) | 6* | -15 | -0.044 | i | i | i
SMILES | KCNQ1 inh | hERG rescue | KCC2 mod | KCNQ1 pot | KCNK3 inh | KCNK9 inh
N#CC1(Nc2ccc([N+](=O)[O-])cc2)CCCC1 | nt | nt | nt | nt | i | nt
CCCc1nc2ccc(NC(C)=O)cc2c(=O)n1Cc1ccc(Cl)cc1 | i | -10 | 0.84 | i | i | i
C[N+](C)(C)CC/C=C1/c2ccccc2CSc2ccccc21 | i | -5 | -0.027 | i | i | i
O=C(Nc1cccc2ncccc12)C(c1ccccc1)c1ccccc1 | i | -17 | 0.49 | i | i | i
CC(C)NC(=O)c1cc2cc(Br)ccc2oc1=O | i | -6 | nt | i | i | i
O=C1C(Cc2ccccc2)Nc2ncnc(N3CCc4ccccc4C3)c2N1Cc1ccc(Br)cc1 (centres undefined) | i | -13 | nt | i | nt | -7.7*
